In ChEMBL document CHEMBL4038284, “Synthesis of novel quinoline-based 4,5-dihydro-1H-pyrazoles as potential anticancer, antifungal, antibacterial and antiprotozoal agents” (Eur J Med Chem, 2017):
Activity calls are given as the source filed them. The rule behind the calls is not given here.

Legend:
Malme-3M = assay: Growth inhibition of human MALME-3M cells incubated for 48 hrs by sulforhodamine B assay; type: functional
Summary of the method: (§1)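 Five-dose NCI SRB assay at 100, 10, 1.0, 0.1 and 0.01 μM for 48 h at 37 °C, 5% CO2. Medium was RPMI-1640 with 5% FBS and 2 mM glutamine. Time-zero plates were TCA-fixed at compound addition, A515 read after SRB staining. GI50 was solved from [(Ti−Tz)/(C−Tz)]×100 = 50. Values beyond the tested range are given as > or <.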

UACC-257 [1] = assay: Growth inhibition of human UACC257 cells incubated for 48 hrs by sulforhodamine B assay; type: functional; settings: UACC-257, 48 h
Summary of the method: (§2)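 NCI-60 panel cells grown in RPMI-1640 with 5% FBS and 2 mM L-glutamine, preincubated 24 h at 37 °C/5% CO2. Time-zero plates were TCA-fixed at compound addition. DMSO stocks were diluted in medium and tested at five final concentrations (100, 10, 1.0, 0.1, 0.01 µM) for 48 h. Cells were TCA-fixed, stained with SRB and read at 515 nm. GI50 = 50% lower net protein increase versus control.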

Hs-578T = assay: Growth inhibition of human Hs578T cells incubated for 48 hrs by sulforhodamine B assay; type: functional; summary of the method: as §1
NCI-H322M = assay: Growth inhibition of human NCI-H322M cells incubated for 48 hrs by sulforhodamine B assay; type: functional; summary of the method: as §1
SK-MEL-5 = assay: Growth inhibition of human SK-MEL-5 cells incubated for 48 hrs by sulforhodamine B assay; type: functional; settings: SK-MEL-5, 48 h; for CC50: read-out: LC50 (the source's name)
Summary of the method: (§3)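 NCI 60-line screen. Cells in RPMI-1640 with 5% FBS and 2 mM L-glutamine, preincubated 24 h, then time-zero plates TCA-fixed. Compounds from DMSO stocks given at five final concentrations (100, 10, 1.0, 0.1, 0.01 µM) for 48 h at 37 °C, 5% CO2. Cells fixed with 10% TCA, SRB-stained, read at 515 nm. GI50 is the concentration giving 50% lower net protein increase versus control.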

SF-295 = assay: Growth inhibition of human SF295 cells incubated for 48 hrs by sulforhodamine B assay; type: functional; settings: SF-295, 48 h; summary of the method: as §1
M14 = assay: Growth inhibition of human M14 cells incubated for 48 hrs by sulforhodamine B assay; type: functional; settings: M14, 48 h; summary of the method: as §1
UACC-257 [2] = assay: Growth inhibition of human UACC257 cells at 10 uM incubated for 48 hrs by sulforhodamine B assay; type: functional, cell-based
Summary of the method: (§4)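 NCI-60 single-dose screen at 10 µM for 48 h. Cells were grown in RPMI-1640 with 5% FBS and 2 mM L-glutamine and preincubated 24 h before compound. Time-zero plates were TCA-fixed at compound addition. After exposure, cells were TCA-fixed, stained with SRB and read at 515 nm. Percentage growth was calculated against time-zero and untreated-control absorbances.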

ACHN = assay: Growth inhibition of human ACHN cells incubated for 48 hrs by sulforhodamine B assay; type: functional; settings: for CC50: read-out: LC50 (the source's name); summary of the method: as §3
UACC-62 = assay: Growth inhibition of human UACC62 cells at 10 uM incubated for 48 hrs by sulforhodamine B assay; type: functional, cell-based; summary of the method: as §4
OVCAR-5 = assay: Growth inhibition of human OVCAR5 cells incubated for 48 hrs by sulforhodamine B assay; type: functional; settings: OVCAR-5, 48 h; for CC50: read-out: LC50 (the source's name); summary of the method: as §3
MOLT-4 = assay: Growth inhibition of human MOLT4 cells incubated for 48 hrs by sulforhodamine B assay; type: functional; settings: MOLT-4, 48 h; for CC50: read-out: LC50 (the source's name); summary of the method: as §3
HCC 2998 = assay: Growth inhibition of human HCC2998 cells incubated for 48 hrs by sulforhodamine B assay; type: functional; settings: HCC 2998, 48 h; summary of the method: as §3
EKVX = assay: Growth inhibition of human EKVX cells incubated for 48 hrs by sulforhodamine B assay; type: functional
Summary of the method: (§5)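 NCI five-dose SRB assay (100, 10, 1.0, 0.1, 0.01 µM) with 48 h exposure in RPMI-1640 with 5% FBS and 2 mM L-glutamine. Cells fixed with TCA and stained with SRB, read at 515 nm. GI50 is the concentration where [(Ti−Tz)/(C−Tz)]×100 = 50.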

HCT-116 = assay: Growth inhibition of human HCT116 cells at 10 uM incubated for 48 hrs by sulforhodamine B assay; type: functional, cell-based
Summary of the method: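 NCI 60-cell-line screen at a single 10 µM dose. Cells in RPMI-1640 with 5% FBS and 2 mM L-glutamine, pre-incubated 24 h, then treated for 48 h at 37 °C. TCA fixation, sulforhodamine B staining, absorbance at 515 nm. Percentage growth calculated against time-zero and untreated controls.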

Staphylococcus aureus = assay: Antibacterial activity against methicillin-sensitive Staphylococcus aureus ATCC 25923 after 24 hrs by resazurin dye based microdilution assay; type: functional; settings: ATCC 25923, 24 h
Summary of the method: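 MIC taken as the lowest concentration giving visible inhibition and/or by resazurin (1 mg/mL). Gentamicin was the control. Run in duplicate, repeated at least three times.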

HOP-62 = assay: Growth inhibition of human HOP62 cells incubated for 48 hrs by sulforhodamine B assay; type: functional; settings: HOP-62, 48 h; summary of the method: as §5
SK-MEL-28 = assay: Growth inhibition of human SK-MEL-28 cells incubated for 48 hrs by sulforhodamine B assay; type: functional; settings: SK-MEL-28, 48 h; summary of the method: as §2
OVCAR-4 = assay: Growth inhibition of human OVCAR4 cells at 10 uM incubated for 48 hrs by sulforhodamine B assay; type: functional, cell-based
Summary of the method: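 NCI 60-line panel, single 10 μM dose. Cells were grown in RPMI-1640 with 5% FBS and 2 mM L-glutamine and pre-incubated 24 h before compound addition (DMSO stock). Exposure was 48 h at 37 °C, 5% CO2. Cells were fixed with cold TCA (10% final), stained with 0.4% SRB, bound dye dissolved in 10 mM Tris base, A515 read. Growth was taken relative to time-zero and untreated control plates.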

MDA-MB-231 = assay: Growth inhibition of human MDA-MB-231 cells incubated for 48 hrs by sulforhodamine B assay; type: functional; settings: MDA-MB-231, 48 h; summary of the method: as §1
DU-145 = assay: Growth inhibition of human DU145 cells incubated for 48 hrs by sulforhodamine B assay; type: functional; settings: DU-145, 48 h; for CC50: read-out: LC50 (the source's name); summary of the method: as §5
NCI-H226 = assay: Growth inhibition of human NCI-H226 cells incubated for 48 hrs by sulforhodamine B assay; type: functional; settings: NCI-H226, 48 h; for CC50: read-out: LC50 (the source's name); summary of the method: as §3
IGROV-1 = assay: Growth inhibition of human IGROV1 cells incubated for 48 hrs by sulforhodamine B assay; type: functional; settings: IGROV-1, 48 h; for CC50: read-out: LC50 (the source's name); summary of the method: as §3
SF-539 = assay: Growth inhibition of human SF539 cells incubated for 48 hrs by sulforhodamine B assay; type: functional; settings: SF-539, 48 h; summary of the method: as §2
786-0 = assay: Growth inhibition of human 786-0 cells incubated for 48 hrs by sulforhodamine B assay; type: functional; settings: 786-0, 48 h; summary of the method: as §5
[3] = read-out: LC50 (the source's name)

Structure (SMILES): COc1ccc(C2=NN(C=O)C(c3cccc(Nc4ccnc5cc(Cl)ccc45)c3)C2)cc1 (configuration not stated)
- GI50 (Malme-3M): 2.04 µM
- CC50 (Malme-3M; [3]): > 100 µM
- GI50 (UACC-257 [1]): 3.06 µM
- CC50 (UACC-257 [1]; [3]): > 100 µM
- GI50 (Hs-578T): 3.92 µM
- CC50 (Hs-578T; [3]): > 100 µM
- GI50 (NCI-H322M): 6.51 µM
- CC50 (NCI-H322M; [3]): > 100 µM
- GI50 (SK-MEL-5): 0.92 µM
- CC50 (SK-MEL-5): 17.4 µM
- GI50 (SF-295): 1.24 µM
- CC50 (SF-295; [3]): > 100 µM
- GI50 (M14): 2.34 µM
- CC50 (M14; [3]): 67.5 µM
- growth inhibition (GI) (UACC-257 [2]): Active
- GI50 (ACHN): 4.59 µM
- CC50 (ACHN): > 100 µM
- growth inhibition (GI) (UACC-62): Active
- GI50 (OVCAR-5): 11.3 µM
- CC50 (OVCAR-5): > 100 µM
- GI50 (MOLT-4): 2.37 µM
- CC50 (MOLT-4): > 100 µM
- GI50 (HCC 2998): 11.7 µM
- CC50 (HCC 2998; [3]): > 100 µM
- GI50 (EKVX): 2.81 µM
- LC50 (EKVX): > 100 µM
- growth inhibition (GI) (HCT-116): Active
- MIC (Staphylococcus aureus): > 1000 µg/mL
- GI50 (HOP-62): 2.11 µM
- CC50 (HOP-62; [3]): 67.7 µM
- GI50 (SK-MEL-28): 8.12 µM
- CC50 (SK-MEL-28; [3]): 67.1 µM
- growth inhibition (GI) (OVCAR-4): Active
- GI50 (MDA-MB-231): 4 µM
- CC50 (MDA-MB-231; [3]): > 100 µM
- GI50 (DU-145): 3.62 µM
- CC50 (DU-145): > 100 µM
- GI50 (NCI-H226): 3.13 µM
- CC50 (NCI-H226): > 100 µM
- GI50 (IGROV-1): 3.71 µM
- CC50 (IGROV-1): > 100 µM
- GI50 (SF-539): 2.34 µM
- CC50 (SF-539; [3]): 39.7 µM
- GI50 (786-0): 3.43 µM
- LC50 (786-0): 79.8 µM

Structure (SMILES): COc1cc(C2=NN(c3ccc(Cl)cc3)C(c3cccc(Nc4ccnc5cc(Cl)ccc45)c3)C2)cc(OC)c1OC (configuration not stated)
- growth inhibition (GI) (UACC-257 [2]): inactive
- growth inhibition (GI) (UACC-62): inactive
- growth inhibition (GI) (HCT-116): inactive
- MIC (Staphylococcus aureus): > 1000 µg/mL
- growth inhibition (GI) (OVCAR-4): inactive

Structure (SMILES): COc1ccc(C2=NN(c3ccc(Cl)cc3)C(c3cccc(Nc4ccnc5cc(Cl)ccc45)c3)C2)cc1 (configuration not stated)
- growth inhibition (GI) (UACC-257 [2]): inactive
- growth inhibition (GI) (UACC-62): inactive
- growth inhibition (GI) (HCT-116): inactive
- MIC (Staphylococcus aureus): > 1000 µg/mL
- growth inhibition (GI) (OVCAR-4): inactive

Structure (SMILES): COc1cccc2c1C(=O)c1c(O)c3c(c(O)c1C2=O)C[C@@](O)(C(=O)CO)C[C@@H]3O[C@H]1C[C@H](N)[C@H](O)[C@H](C)O1 [DOXORUBICIN]
- GI50 (Malme-3M): 0.12 µM
- GI50 (UACC-257 [1]): 0.14 µM
- GI50 (Hs-578T): 0.33 µM
- GI50 (NCI-H322M): 0.54 µM
- GI50 (SK-MEL-5): 0.08 µM
- CC50 (SK-MEL-5): 0.49 µM
- GI50 (SF-295): 0.1 µM
- GI50 (M14): 0.18 µM
- GI50 (ACHN): 0.08 µM
- CC50 (ACHN): 100 µM
- GI50 (OVCAR-5): 0.41 µM
- CC50 (OVCAR-5): 100 µM
- GI50 (MOLT-4): 0.03 µM
- CC50 (MOLT-4): 100 µM
- GI50 (HCC 2998): 0.26 µM
- GI50 (EKVX): 0.41 µM
- GI50 (HOP-62): 0.07 µM
- GI50 (SK-MEL-28): 0.21 µM
- GI50 (MDA-MB-231): 0.51 µM
- GI50 (DU-145): 0.11 µM
- CC50 (DU-145): 100 µM
- GI50 (NCI-H226): 0.05 µM
- CC50 (NCI-H226): 6.4 µM
- GI50 (IGROV-1): 0.17 µM
- CC50 (IGROV-1): 100 µM
- GI50 (SF-539): 0.12 µM
- GI50 (786-0): 0.13 µM

Structure (SMILES): Clc1ccc(C2=NN(c3ccccc3)C(c3cccc(Nc4ccnc5cc(Cl)ccc45)c3)C2)cc1 (configuration not stated)
- growth inhibition (GI) (UACC-257 [2]): inactive
- growth inhibition (GI) (UACC-62): inactive
- growth inhibition (GI) (HCT-116): inactive
- MIC (Staphylococcus aureus): > 1000 µg/mL
- growth inhibition (GI) (OVCAR-4): inactive
